Assay results reported in ChEMBL document CHEMBL4680226, “Design, synthesis, and evaluation of N-phenyl-4-(2-phenylsulfonamido)-benzamides as microtubule-targeting agents in drug-resistant cancer cells, displaying HDAC inhibitory response” (Eur J Med Chem, 2020).
The source made the active and inactive calls. The calls are words filed in the database; no cut-off is given here.

How the values were obtained:
Assay type in all cases: cell-based
Tubulin (Homo sapiens) [1] = molecular target: T1, Tubulin (Homo sapiens) (UniProt P68371+Q9H4B7+P0DPH7+P68366+Q13509+Q71U36+P04350+Q3ZCM7+P07437+P68363+Q9BQE3+Q6PEY2+Q13885+Q9BVA1+Q9BUF5); test: Induction of microtubule aggregation in human KB-VIN cells assessed as polymerized fraction at 0.1 uM measured after 16 hrs by SDS-PAGE analysis (reference value: 34%)
Method in brief: (§1)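 KB-Vin or KB-7D cells treated 16 h, then lysed 5 min at 37 °C in the dark in hypotonic buffer (1% NP-40, 1 mmol/L MgCl2, 2 mmol/L EGTA, 50 mmol/L Tris-HCl pH 6.8, protease inhibitors). Spun 13000 rpm, 10 min, room temperature. Soluble supernatant and resuspended polymerized pellet run on SDS-PAGE.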

Tubulin (Homo sapiens) [2] = molecular target: T1, Tubulin (Homo sapiens); test: Induction of microtubule aggregation in human KB7D cells assessed as polymerized fraction at 0.01 uM measured after 16 hrs by SDS-PAGE analysis (reference value: 34%); method in brief: as §1
Tubulin (Homo sapiens) [3] = molecular target: T1, Tubulin (Homo sapiens); test: Induction of microtubule aggregation in human KB7D cells assessed as polymerized fraction at 0.1 uM measured after 16 hrs by SDS-PAGE analysis (reference value: 34%); method in brief: as §1
Tubulin (Homo sapiens) [4] = molecular target: T1, Tubulin (Homo sapiens); test: Induction of microtubule aggregation in human KB-VIN cells at 1 uM measured after 24 hrs by DAPI staining based deconvolution fluorescence microscopic analysis
Method in brief: (§2)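 Cells on glass coverslips treated 24 h, fixed in 4% paraformaldehyde for 15 min, and permeabilized with 0.5% Triton X-100. Blocked in PBS/2% BSA, stained with anti-beta-tubulin (1:250) and Alexa 488 anti-mouse (1:250), and mounted with DAPI. Imaged by wide-field deconvolution microscopy.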

Tubulin (Homo sapiens) [5] = molecular target: T1, Tubulin (Homo sapiens); test: Induction of microtubule aggregation in human KB7D cells assessed as polymerized fraction at 1 uM measured after 16 hrs by SDS-PAGE analysis (reference value: 34%); method in brief: as §1
Tubulin (Homo sapiens) [6] = molecular target: T1, Tubulin (Homo sapiens); test: Induction of microtubule aggregation in human KB-VIN cells assessed as polymerized fraction at 1 uM measured after 16 hrs by SDS-PAGE analysis (reference value: 34%); method in brief: as §1
Tubulin (Homo sapiens) [7] = molecular target: T1, Tubulin (Homo sapiens); test: Induction of microtubule aggregation in human KB-VIN cells assessed as polymerized fraction at 0.01 uM measured after 16 hrs by SDS-PAGE analysis (reference value: 34%); method in brief: as §1
Tubulin (Homo sapiens) [8] = molecular target: T1, Tubulin (Homo sapiens); test: Induction of microtubule aggregation in human KB7D cells at 1 uM measured after 24 hrs by DAPI staining based deconvolution fluorescence microscopic analysis; method in brief: as §2

CC(=O)O[C@H]1C(=O)[C@@]2(C)[C@H]([C@H](OC(=O)c3ccccc3)[C@]3(O)C[C@H](OC(=O)[C@H](O)[C@@H](NC(=O)c4ccccc4)c4ccccc4)C(C)=C1C3(C)C)[C@]1(OC(C)=O)CO[C@@H]1C[C@@H]2O
Activity (Tubulin (Homo sapiens) [1]): 45.9% | Activity (Tubulin (Homo sapiens) [2]): 45.9% | Activity (Tubulin (Homo sapiens) [3]): 59.7% | Activity (Tubulin (Homo sapiens) [4]): Active | Activity (Tubulin (Homo sapiens) [5]): 61.5% | Activity (Tubulin (Homo sapiens) [6]): 46.1% | Activity (Tubulin (Homo sapiens) [7]): 41.1% | Activity (Tubulin (Homo sapiens) [8]): Active
